Assay results collected from several papers.

O=c1c(O)c(-c2ccc(O)cc2)oc2cc(O)cc(O)c12
IC50 (HEp-2; cell growth or viability; WST-1; 48 h): 30.3 µM

CCCCc1ccc2[nH]c(NC(=O)OC)nc2c1
IC50 (FaDu; cell growth or viability; 72 h): 0.153 µM

Cc1ccc(O)cc1
IC50 (B16F0; cell growth or viability; MTT; 48 h): 1900 µM

COc1ccc(-c2nc3ccc(C)cc3[nH]2)cc1O
IC50 (MCF7; cell growth or viability; MTT; 48 h): 23.7 µM

CCN(CC)CCNC(=O)COc1ccc(OC)cc1
IC50 (FaDu; cell growth or viability; 72 h): > 20 µM

COc1ccc(CC(C)NCC(O)c2ccc(O)c(NC=O)c2)cc1 (centres unmarked)
IC50 (THP-1; TNF-α release; inhibitor; 17 h; LPS-stimulated): 0.006 µM

CCn1cnc2ccc(/C=C/C(=O)NO)cc2c1=O
IC50 (SW-620; cell growth or viability; SRB; 48 h): 6.69 µM

CN(C)c1ccc(-c2nc3ccccc3[nH]2)cc1
IC50 (MCF7; cell growth or viability; MTT; 48 h): > 100 µM

CC[C@@]1(O)C(=O)OCc2c1cc1n(c2=O)Cc2cc3ccccc3nc2-1
IC50 (P388; cell growth or viability; MTT; 96 h): 0.004 µM

CCCn1cnc2cc(/C=C/C(=O)NO)ccc2c1=O
IC50 (SW-620; cell growth or viability; SRB; 48 h): 1.34 µM

COc1ccc(C(=O)O[C@@H]2CN3Cc4c(cc5c(c4OC)OCO5)[C@@]24C=C[C@H](OC)C[C@@H]34)cc1
IC50 (SAOS-2; cell growth or viability; WST-1): > 10 µM

CCCC1(C)C(C#N)(C#N)C1(C#N)C#N
IC50 (THP-1; TNF-α release; inhibitor; 17 h; LPS-stimulated): 1.15 µM

COc1cc(Nc2nccc(-c3cnn4nc(OC)ccc34)n2)cc(C(F)(F)F)c1
IC50 (NCI-H441; cell growth or viability; ATP luminescence): 0.57 µM

Clc1ccc(N2CCN(Cc3c[nH]c4ncccc34)CC2)cc1
IC50 (FaDu; cell growth or viability; 72 h): > 20 µM

COc1ccc(-c2nc3ccc(C)cc3[nH]2)cc1OC
IC50 (MCF7; cell growth or viability; MTT; 48 h): > 100 µM

COc1c(C)c(OC)c2c(c1C)OC(c1ccccc1)CC2=O (centres unmarked)
IC50 (FaDu; cell growth or viability; SRB; 72 h): > 50 µM

CC(=O)O[C@H]1C(=O)[C@@]2(C)[C@H]([C@H](OC(=O)c3ccccc3)[C@]3(O)C[C@H](OC(=O)[C@H](O)[C@@H](NC(=O)c4ccccc4)c4ccccc4)C(C)=C1C3(C)C)[C@]1(OC(C)=O)CO[C@@H]1C[C@@H]2O
IC50 (Panc02; cell growth or viability; CCK-8; 72 h): 0.0833 µM

NCCc1ccc(O)c(O)c1
IC50 (FaDu; cell growth or viability; 72 h): > 20 µM

N#Cc1cc([N+](=O)[O-])c2sc(C(N)=O)[n+]([O-])c2c1
IC50 (THP-1; TNF-α release; inhibitor; ELISA; 17 h; LPS-stimulated): 1.95 µM

O=c1c(O)c(-c2ccc(O)c(O)c2)oc2cc(O)cc(O)c12
IC50 (HEp-2; cell growth or viability; WST-1; 48 h): 10.9 µM

CCN(CC)CCOC(=O)C1(c2ccc([N+](=O)[O-])cc2)CCCC1
IC50 (FaDu; cell growth or viability; 72 h): > 20 µM

CC1(C)CC[C@]2(C)CC[C@]3(C)C(=CC[C@@H]4[C@@]5(C)CC[C@H](O)C(C)(C)[C@@H]5CC[C@]43C)[C@@H]2C1
IC50 (HEp-2; cell growth or viability; WST-1; 48 h): 85.6 µM

CC(C)[C@H](N)C(=O)N1CCC[C@H]1B(O)O
IC50 (NOMO-1; cell growth or viability; ATP luminescence; 5 days): 0.031 µM

COc1ccc(C(=O)O[C@@H]2CN3Cc4c(cc5c(c4OC)OCO5)[C@@]24C=C[C@H](OC)C[C@@H]34)cc1OC
IC50 (SAOS-2; cell growth or viability; WST-1): 2.1 µM

CC(C)C[C@H](NC(=O)[C@H](Cc1ccccc1)NC(=O)c1cnccn1)B(O)O
IC50 (SJSA-1; cell growth or viability; ATP luminescence): 0.011 µM

CCCCCC/N=C1\c2cc(C(N)=O)nc3c(N)c(Cl)c(N)c(c23)N1C
IC50 (Calu-3; cell growth or viability): 0.86 µM

Cc1ccc2nc(-c3ccc(Cl)c(Cl)c3)[nH]c2c1
IC50 (MCF7; cell growth or viability; MTT; 48 h): 50.8 µM

CN1/C(=N/c2ccc(Cl)cc2)c2cc(C(N)=O)nc3c(N)c(Cl)c(N)c1c23
IC50 (Calu-3; cell growth or viability): 10.4 µM

CC(=O)O[C@H]1C(=O)[C@@]2(C)[C@H]([C@H](OC(=O)c3ccccc3)[C@]3(O)C[C@H](OC(=O)[C@H](O)[C@@H](NC(=O)c4ccccc4)c4ccccc4)C(C)=C1C3(C)C)[C@]1(OC(C)=O)CO[C@@H]1C[C@@H]2O
IC50 (MCF7; cell growth or viability; MTT): 2.35 µM

COc1cc2nc(N3CCN(C(=O)c4ccco4)[C@H]4CCCC[C@H]43)nc(N)c2cc1OC (racemic)
IC50 (FaDu; cell growth or viability; 72 h): 14.1 µM

CC(C)NCC(O)c1ccc(O)c(O)c1 (racemic)
IC50 (THP-1; TNF-α release; inhibitor; 17 h; LPS-stimulated): 0.016 µM

c1ccc2c(-c3nc4ccccc4[nH]3)c3ccccc3cc2c1
IC50 (MCF7; cell growth or viability; MTT; 48 h): 13.2 µM

COc1c2c(cc3c1OCO3)[C@]13C=C[C@H](OC)C[C@H]1N(C2)C[C@H]3OC(=O)c1cccc(C)c1
IC50 (SAOS-2; cell growth or viability; WST-1): > 10 µM

N#Cc1ccc(COC[C@H]2O[C@@H](n3c(NCc4ccc(Cl)c(Cl)c4)nc4c(N)ncnc43)[C@H](O)[C@@H]2O)cc1
IC50 (FaDu; cell growth or viability; 72 h): > 20 µM

O=C(/C=C/c1ccc2ncn(Cc3ccccc3F)c(=O)c2c1)NO
IC50 (SW-620; cell growth or viability; SRB; 48 h): 1.12 µM

COc1cccc2c1C(=O)c1c(O)c3c(c(O)c1C2=O)C[C@@](O)(C(=O)CO)C[C@@H]3O[C@H]1C[C@H](N)[C@H](O)[C@H](C)O1
IC50 (SUM159; cell growth or viability; MTT; 48 h): 4 µM

O=C(/C=C/c1cccc(S(=O)(=O)Nc2ccccc2)c1)NO
IC50 (SW-620; cell growth or viability; SRB; 48 h): 3.23 µM

O=C(/C=C/c1ccc(O)c(O)c1)O[C@@H]1C[C@](O)(C(=O)O)C[C@@H](O)[C@H]1O
IC50 (HEp-2; cell growth or viability; WST-1; 48 h): 5.1 µM

Nc1nc(Nc2ccccc2)nc2c1ncn2[C@@H]1O[C@H](CO)[C@@H](O)[C@H]1O
IC50 (FaDu; cell growth or viability; 72 h): > 20 µM

C=CCn1c(-c2ccc(Cl)cc2)nc2ccccc21
IC50 (MCF7; cell growth or viability; MTT): 79 µM

Cc1cc(-c2nc(C(=O)Nc3cc4oc(N5CCOCC5)nc4nc3N3CC[C@@H](O)C3)co2)ccn1
IC50 (A20; cell growth or viability; 5 days): 2.45 µM

Cc1ccc(S(=O)(=O)N[C@@H](Cc2ccccc2)C(=O)CCl)cc1
IC50 (THP-1; TNF-α release; inhibitor; 17 h; LPS-stimulated): 1.08 µM

O=C(/C=C/c1ccc2ncn(CC3CCCC3)c(=O)c2c1)NO
IC50 (SW-620; cell growth or viability; SRB; 48 h): 1.19 µM

CC[C@@H](C)[C@H](N)C(=O)N1Cc2ccccc2C1
IC50 (NOMO-1; cell growth or viability; ATP luminescence; 48 h): 4.18 µM
